# Laboratory results as given in ChEMBL document CHEMBL1139851, “Synthesis and SAR of [1,2,4]triazolo[1,5-a]pyrimidines, a class of anticancer agents with a unique mechanism of tubulin inhibition” (J Med Chem, 2007).
# pIC50: −log10 of the molar value. The source made the active and inactive calls. The calls are words filed in the database; no cut-off is given here.
# Experiments:
# COLO 205 = assay: Cytotoxicity against COLO205 cells; format: cell-based; settings: Homo sapiens
# Outline: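 MTS cytotoxicity assay in COLO 205 cells. Trypsinized cells were plated at 1000/well and preincubated about 24 h at 37 °C in 5% CO2. Compounds were added as nine serial 2-fold DMSO dilutions, final top concentration typically 5 µM, and cells were cultured 3 days. Absorbance was normalized to a time-0 plate. IC50 was read from a 10-concentration dose-response curve run in triplicate.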
# KB [1] = assay: Antiproliferative activity against KB cells expressing MDR1; format: functional, cell-based; settings: Homo sapiens
# Outline: (§1)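 KB, KB 8.5 and KB V1 lines differ in P-gp (MDR1) level. Growth-inhibition IC50 was taken from a dose-response curve at 10 concentrations in duplicate.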
# [2] = Antiproliferative activity against KB8.5 cells expressing MDR1; format: functional, cell-based; settings: Homo sapiens; outline: as §1
# [3] = Antiproliferative activity against KBV1 cells expressing MDR1; format: functional, cell-based; settings: Homo sapiens, KB-V1; outline: as §1
# KB [4] = assay: Ratio of IC50 for KB8.5 cells to IC50 for KB cells; format: functional, Homo sapiens
# Outline: (§2)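 Resistance ratio is IC50 on KB 8.5 or KB V1 cells divided by IC50 on parental KB cells, each from 10-concentration duplicate dose-response curves.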
# [5] = Ratio of IC50 for KBV1 cells to IC50 for KB cells; format: functional, Homo sapiens; outline: as §2
# U-87MG ATCC [6] = assay: Antitumor activity against U87-MG cells xenografted in orally dosed athymic nu/nu mouse; format: functional, organism-based; settings: Homo sapiens
# Outline: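 U87-MG flank xenografts (1 × 10⁶ cells, subcutaneous) were grown in female athymic nu/nu mice and staged at 80-120 mg. Compound was given by oral gavage on days 0 and 7 after staging. Controls received Klucel vehicle […], with nine animals per group. Tumor volume was (length × width²)/2, tested by one-sided Student's t-test.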
# U-87MG ATCC [7] = assay: Antitumor activity against U87-MG cells xenografted in iv dosed athymic nu/nu mouse; format: functional, organism-based; settings: Homo sapiens
# Outline: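 Female athymic nu/nu mice received 1 × 10⁶ U87-MG cells subcutaneously in the flank. Once tumors reached 80-120 mg they were randomized into groups of 5-10. Compound was given iv in Klucel or 0.9% saline; controls got vehicle alone. Tumor volume was (length × width²)/2, compared with vehicle by one-sided Student's t-test, p ≤ 0.05.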
# HeLa [8] = assay: Induction of apoptosis in HeLa cells assessed as increase in sub-G1 population at 1 uM; format: functional, cell-based; settings: Homo sapiens
# HeLa [9] = assay: Induction of apoptosis in HeLa cells assessed as effect on sub-G1 population; format: functional, cell-based; settings: Homo sapiens
# [10] = Metabolic stability in mouse liver microsomes; format: ADME, Microsome
# [11] = Metabolic stability in rat liver microsomes; format: ADME, Microsome
# [12] = Solubility in water at pH 6.74; format: physicochemical
# [13] = Solubility in water at pH 5.48; format: physicochemical
# [14] = Volume of distribution in rat; format: ADME, organism-based; settings: in vivo, read-out: Vdss
# [15] = Clearance in rat; format: ADME, organism-based; settings: in vivo
# [16] = Half life in rat; format: ADME, organism-based; settings: in vivo
# [17] = Oral bioavailability in rat; format: ADME, organism-based; settings: in vivo
# A549 = assay: Antitumor activity against A549 cells xenografted in athymic nu/nu mouse after iv administration; format: functional, organism-based
# Outline: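 Female athymic nu/nu mice were implanted subcutaneously in the flank with 1 × 10⁷ A549 cells. Animals were staged at about 300 (mm³/mg), then randomized into groups of 5-10. Dosing was iv on days 0, 7, 14 and 21, in Klucel or 0.9% saline; controls got vehicle. Tumor volume was (length × width²)/2. Analysis used a one-sided Student's t-test, p ≤ 0.05.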
# Tubulin (Homo sapiens) [18] = target: T1, Tubulin (Homo sapiens) (UniProt P68371+Q9H4B7+P0DPH7+P68366+Q13509+Q71U36+P04350+Q3ZCM7+P07437+P68363+Q9BQE3+Q6PEY2+Q13885+Q9BVA1+Q9BUF5); assay: Induction of MAP-rich tubulin polymerization at 2.7 uM; format: protein-complex assay
# Tubulin (Homo sapiens) [19] = target: T1, Tubulin (Homo sapiens); assay: Displacement of [3H]vinblastine from tubulin; format: protein-complex assay
# Tubulin (Homo sapiens) [20] = target: T1, Tubulin (Homo sapiens); assay: Displacement of [3H]colchicine from tubulin; format: protein-complex assay
# Homo sapiens = species: Homo sapiens; assay: Displacement of [3H]paclitaxel from microtubules
# Tubulin (Homo sapiens) [21] = target: T1, Tubulin (Homo sapiens); assay: Induction of tubulin polymerization in absence of GTP; format: protein-complex assay
# HeLa [22] = assay: Induction of apoptosis in HeLa cells assessed as increase in sub-G1 population at 35 nM; format: functional, cell-based; settings: Homo sapiens
# HeLa [23] = assay: Mitotic block in HeLa cells assessed as increase in G2/M peak by flow cytometry at >35 nM; format: functional, cell-based; settings: Homo sapiens
structure (smiles),measurement,setting,value
C[C@H](Nc1c(-c2c(F)cc(OCCCCN(C)C)cc2F)c(Cl)nc2ncnn12)C(F)(F)F,pIC50,COLO 205,6.56
Fc1cc(F)c(-c2c(Cl)nc3ncnn3c2NCC(F)(F)F)c(F)c1,pIC50,COLO 205,6.43
C[C@H](Nc1c(-c2c(F)cc(OCCCN)cc2F)c(Cl)nc2ncnn12)C(F)(F)F,pIC50,COLO 205,6.34
CN(C)CCCOc1cc(F)c(-c2c(Cl)nc3ncnn3c2NCC(F)(F)F)c(F)c1.Cl,pIC50,COLO 205,7.28
same,pIC50,KB [1],7.73
same,pIC50,[2],7.42
same,pIC50,[3],6.58
same,Ratio IC50,KB [4],2
same,Ratio IC50,[5],14
same,Activity,U-87MG ATCC [6],Active
same,Activity,U-87MG ATCC [7],Active
CC(=O)O[C@@]12CO[C@@H]1C[C@H](O)[C@@]1(C)C(=O)[C@H](O)C3=C(C)[C@@H](OC(=O)[C@H](O)[C@@H](NC(=O)OC(C)(C)C)c4ccccc4)C[C@@](O)([C@@H](OC(=O)c4ccccc4)[C@H]21)C3(C)C,Activity,HeLa [8],Active
C[C@H](Nc1c(-c2c(F)cc(CCCCN(C)C)cc2F)c(Cl)nc2ncnn12)C(F)(F)F,pIC50,COLO 205,6.18
C[C@H](Nc1c(-c2c(F)cc(OCCCN3CCCCC3)cc2F)c(Cl)nc2ncnn12)C(F)(F)F,pIC50,COLO 205,6.95
C[C@H](Nc1c(-c2c(F)cc(OCCCN3CCOCC3)cc2F)c(Cl)nc2ncnn12)C(F)(F)F,pIC50,COLO 205,7.29
same,Activity,U-87MG ATCC [6],Active
same,Activity,U-87MG ATCC [7],Active
C[C@H](Nc1c(-c2c(F)cc(SCCCN(C)C)cc2F)c(Cl)nc2ncnn12)C(F)(F)F,pIC50,COLO 205,6.72
C[C@H](Nc1c(-c2c(F)ccc(F)c2F)c(Cl)nc2ncnn12)C(F)(F)F,pIC50,COLO 205,6.74
C[C@H](Nc1c(-c2c(F)cc(N(C)CCCN(C)C)cc2F)c(Cl)nc2ncnn12)C(F)(F)F,pIC50,COLO 205,5.78
C[C@H](Nc1c(-c2c(F)cc(F)cc2F)c(Br)nc2ncnn12)C(F)(F)F,pIC50,COLO 205,6.63
C[C@H](Nc1c(-c2c(F)cc(OCCO)cc2F)c(Cl)nc2ncnn12)C(F)(F)F,pIC50,COLO 205,6.37
C[C@H](Nc1c(-c2c(F)cc(F)cc2F)c(Cl)nc2ncnn12)C(F)(F)F,pIC50,COLO 205,6.57
C[C@H](Nc1c(-c2c(F)cc(OCCCN(C)C)cc2F)c(Br)nc2ncnn12)C(F)(F)F,pIC50,COLO 205,7.02
CCN(C)CCCOc1cc(F)c(-c2c(Cl)nc3ncnn3c2N[C@@H](C)C(F)(F)F)c(F)c1,pIC50,COLO 205,7.32
C[C@H](Nc1c(-c2c(F)cc(OCCCN(C)C)cc2F)c(Cl)nc2ncnn12)C(F)(F)F.Cl,pIC50,COLO 205,7.25
same,pIC50,KB [1],7.73
same,pIC50,[2],7.48
same,pIC50,[3],6.94
same,Ratio IC50,KB [4],1.8
same,Ratio IC50,[5],6.1
same,Activity,U-87MG ATCC [6],Active
same,Activity,U-87MG ATCC [7],Active
C[C@H](Nc1c(-c2ccc(OCCCN(C)C)cc2F)c(Cl)nc2ncnn12)C(F)(F)F,pIC50,COLO 205,6.58
C[C@H](Nc1c(-c2c(F)ccc(OCCCCN(C)C)c2F)c(Cl)nc2ncnn12)C(F)(F)F,pIC50,COLO 205,6.36
C[C@H](Nc1c(-c2c(F)cc(NCCCN(C)C)cc2F)c(Cl)nc2ncnn12)C(F)(F)F,pIC50,COLO 205,6.14
CCOCCCOc1cc(F)c(-c2c(Cl)nc3ncnn3c2N[C@@H](C)C(F)(F)F)c(F)c1,pIC50,COLO 205,6.57
CC[C@]1(O)C[C@H]2CN(CCc3c([nH]c4ccccc34)[C@@](C(=O)OC)(c3cc4c(cc3OC)N(C=O)[C@H]3[C@@](O)(C(=O)OC)[C@H](OC(C)=O)[C@]5(CC)C=CCN6CC[C@]43[C@@H]65)C2)C1 [VINCRISTINE],pIC50,[2],7.24
same,Ratio IC50,KB [4],26
same,Activity,HeLa [9],inactive
C[C@H](Nc1c(-c2c(F)cc(OCCN3CCOCC3)cc2F)c(Cl)nc2ncnn12)C(F)(F)F,pIC50,COLO 205,6.61
COc1cc2c(c(OC)c1OC)-c1ccc(OC)c(=O)cc1[C@@H](NC(C)=O)CC2,Activity,HeLa [9],inactive
C[C@H](Nc1c(-c2c(F)cc(OCCN(C)C)cc2F)c(Cl)nc2ncnn12)C(F)(F)F,pIC50,COLO 205,6.24
C[C@@H](Nc1c(-c2c(F)cc(F)cc2F)c(Cl)nc2ncnn12)C(F)(F)F,pIC50,COLO 205,6.15
CNCCCOc1cc(F)c(-c2c(Cl)nc3ncnn3c2N[C@@H](C)C(F)(F)F)c(F)c1.Cl,pIC50,COLO 205,7.51
same,pIC50,KB [1],7.64
same,pIC50,[2],7.17
same,pIC50,[3],6.02
same,Ratio IC50,KB [4],2.9
same,Ratio IC50,[5],41.5
same,half-life,[10],7.22 h
same,half-life,[11],1.47 h
same,solubility,[12],890 µg/mL
same,solubility,[13],7990 µg/mL
same,Vd,[14],14 L/kg
same,clearance,[15],14 mL/min/kg
same,half-life,[16],13 h
same,bioavailability,[17],61%
same,Tumour inhibition,A549,Active
same,Activity,U-87MG ATCC [6],Active
same,Activity,U-87MG ATCC [7],Active
same,Activity,Tubulin (Homo sapiens) [18],Active
same,Activity,Tubulin (Homo sapiens) [19],Active
same,Activity,Tubulin (Homo sapiens) [20],inactive
same,Activity,Homo sapiens,inactive
same,Activity,Tubulin (Homo sapiens) [21],Active
same,Activity,HeLa [22],Active
same,Activity,HeLa [23],Active
C[C@H](Nc1c(-c2c(F)cc(OCCCCO)cc2F)c(Cl)nc2ncnn12)C(F)(F)F,pIC50,COLO 205,6.82
same,pIC50,KB [1],7.38
same,pIC50,[2],7.15
same,pIC50,[3],7.17
same,Ratio IC50,KB [4],1.6
same,Ratio IC50,[5],1.6
C[C@H](Nc1c(-c2c(F)cc(OCCCN3CCCC3)cc2F)c(Cl)nc2ncnn12)C(F)(F)F,pIC50,COLO 205,7.36
same,Activity,U-87MG ATCC [6],Active
same,Activity,U-87MG ATCC [7],Active
C[C@H](Nc1c(-c2c(F)cc(OCCCN3CCC3)cc2F)c(Cl)nc2ncnn12)C(F)(F)F,pIC50,COLO 205,6.49
C[C@H](Nc1c(-c2c(F)ccc(OCCN(C)C)c2F)c(Cl)nc2ncnn12)C(F)(F)F,pIC50,COLO 205,5.80
C[C@H](Nc1c(-c2ccc(F)cc2F)c(Cl)nc2ncnn12)C(F)(F)F,pIC50,COLO 205,6.02
CCCCOc1cc(F)c(-c2c(Cl)nc3ncnn3c2N[C@@H](C)C(F)(F)F)c(F)c1,pIC50,COLO 205,5.72
C[C@H](Nc1c(-c2c(F)cc(OCCCO)cc2F)c(Cl)nc2ncnn12)C(F)(F)F,pIC50,COLO 205,7.17
C[C@H](Nc1c(-c2c(F)cc(OCCCCCO)cc2F)c(Cl)nc2ncnn12)C(F)(F)F,pIC50,COLO 205,6.67
C[C@H](Nc1c(-c2c(F)ccc(OCCCN(C)C)c2F)c(Cl)nc2ncnn12)C(F)(F)F,pIC50,COLO 205,6.11
